Compound activity deposited in PubChem BioAssay by several laboratories.
Rows were chosen to be rich in hits. Some 4% of all compounds tested hit in one or more screens of this group.
FAK inh – inhibitors of human focal adhesion kinase. Q05397. biochemical FAK kinase activity assay. inhibition, %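 (tested at 7 µM)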. 97,000 tested, 0.84% active
ERb SRC1 inh – ER-beta (human) coactivator binding inhibition; Q92731; TR-FRET ER-beta LBD / SRC1-Cy5 peptide binding; receptor agonist-loaded with 1 µM estradiol; inhibition, % at 25.6 µM; 86,000 tested, 1.3% active; AID 633;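 active = compounds whose percent inhibition of the receptor-coactivator binding signal exceeds about 50% in the single-dose screen, limit read from the data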
Rev-RRE block – disrupts HIV-1 Rev binding to RRE RNA; inhibition, % at 8 µM; P05866; Rev peptide-RRE RNA binding, FRET; AID 704; 97,000 tested, 0.79% active;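 active = inhibition above the screen-wide mean plus 3 SD, cut at about 35% in these data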
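Probe or stimulus: fluorescein-Rev peptide as binding partner; assay system: Cy5-tagged RRE RNA duplex with fluorescein-tagged Rev peptide; timing: 5 min compound–RNA preincubation, then 15 min with peptide, 25 °C; medium: HEPES pH 7.5 buffer with KCl, MgCl2, NaCl and EDTA; signal: fluorescein-to-Cy5 FRET, 480 nm excitation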
Smad3 inh – inhibitors of human Smad3 transcription factor binding. P84022. TR-FRET Smad3/Dy647-FoxH1 peptide binding, europium anti-His. inhibition, % at 25 µM. 88,000 tested, 0.29% active;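 active = compounds that reduce the energy-transfer binding signal between the protein and its labelled peptide by more than half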
ERa coact inh – ER-alpha (human) coactivator binding inhibition. TR-FRET ER-alpha LBD / SRC-1 peptide, estradiol-bound. inhibition, % at 25.6 µM. 86,000 tested, 1.7% active. AID 629; in the data active = inhibition above about 50%
ERa coact pot – enhances coactivator binding to human estrogen receptor alpha. P03372. TR-FRET ERalpha-LBD/SRC-Cy5 coactivator binding, 2 h; 100 = basal binding, no effect. coactivator binding (% of control), % at 25.6 µM. 86,000 tested, 1.3% active. AID 639; in the data active = activity above about 200%;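 note: binding measured in presence of low estradiol as agonist stimulus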
FAK inh confirm – confirmation of human focal adhesion kinase (FAK) inhibitors; FAK kinase biochemical inhibition assay; 750 tested, 28% active; inhibition, % at 7 µM; shares compounds with FAK inh; AID 794
Large screens that a line does not name were inactive (follow-up assays come after a bar, where shown); [ ] = remark or other dose. Cut-off read from the data, not from the text of the source, unless noted: active = inhibition above about 19%; inactive = the rest.

Cc1ccc(NC2=C(N3CCOCC3)C(=O)c3ccccc3C2=O)cc1	FAK inh 43 (no result: ERb SRC1 inh, Smad3 inh, ERa coact inh, ERa coact pot) | FAK inh confirm inactive
N=C(N)c1ccc(/C=C/c2ccc(C(=N)N)cc2)cc1	none (no result: FAK inh, ERb SRC1 inh, Rev-RRE block, ERa coact inh, ERa coact pot)
O=[N+]([O-])c1cccc(/C=C/c2nc3ccc([N+](=O)[O-])cc3[nH]2)c1	FAK inh 34 (no result: ERb SRC1 inh, Smad3 inh, ERa coact inh, ERa coact pot) | FAK inh confirm 21
COc1ccc(C(=O)c2sc3nc(-c4ccccc4)ccc3c2N)cc1OC	FAK inh 59, Rev-RRE block 97[fluorescence artefact?] (no result: ERb SRC1 inh, Smad3 inh, ERa coact inh, ERa coact pot) | FAK inh confirm 34
O=c1oc2c3c4c(cc2s1)CCCN4CCC3	FAK inh 20, ERb SRC1 inh 68[fluorescence artefact?], ERa coact inh 72[fluorescence artefact?] | FAK inh confirm inactive
COc1ccc(C(=O)c2sc(Nc3ccccc3)c(C(=O)Nc3ccc(OC)c(OC)c3)c2N)cc1	none (no result: ERb SRC1 inh, Smad3 inh, ERa coact inh, ERa coact pot)
CCN1CCN(C(=O)c2cc3c(=O)oc4ccc(C)cc4c3s2)CC1	none (no result: FAK inh, Rev-RRE block)
Cc1c(Br)cc(C(=O)OC2CCN(C)CC2)c(C)c1C	none
Clc1ccc(/C=C/c2nc(Cl)c(-c3ccc(Cl)cc3)c(Cl)n2)cc1	none (no result: FAK inh, ERb SRC1 inh, Rev-RRE block, ERa coact inh, ERa coact pot)
CCN1CCN(c2cc(C)c3cc(NC(=O)c4cncc(Br)c4)ccc3n2)CC1	FAK inh 26 | FAK inh confirm inactive
CCn1c(-c2ccc(F)cc2)cnc1SCC(=O)N1CCCCC1C (stereo not given)	none (no result: ERb SRC1 inh, Smad3 inh, ERa coact inh, ERa coact pot)
COc1ccc(-n2nnnc2SCC(=O)Nc2nc3c(s2)CCCC3)cc1	FAK inh 24 | FAK inh confirm inactive
CCOC(=O)N1CCC2(CC1)C(C#N)=C(N)Oc1n[nH]c(CSc3ccc(C)cc3)c12	FAK inh 22 | FAK inh confirm inactive
O=C(c1cccnc1)N1CCCc2ccccc21	none
Cc1sc(N/N=C/C=C/c2ccccc2)nc1-c1ccccc1	none (no result: ERb SRC1 inh, Smad3 inh, ERa coact inh, ERa coact pot)
Cc1cccc(NC(=O)C2CCCN(S(=O)(=O)c3cccc4nsnc34)C2)c1 (stereo not given)	FAK inh 94, ERb SRC1 inh 51[fluorescence artefact?], ERa coact pot 230[fluorescence artefact?] | FAK inh confirm inactive
C[N+](C)(N)CCC[N+](C)(C)N	none (no result: FAK inh, ERb SRC1 inh, Rev-RRE block, ERa coact inh, ERa coact pot)
O=C(Cn1c(=O)oc2cc(S(=O)(=O)N3CCCCCC3)ccc21)NC1CCCCCCC1	FAK inh 22, ERa coact pot 202 | FAK inh confirm inactive
c1ccc2c(c1)nc(N1CCOCC1)c1c3ccccc3[nH]c21	FAK inh 31 | FAK inh confirm inactive
CN(Cc1ccccc1)c1ncnc2ccc(Br)cc12	FAK inh 39 | FAK inh confirm inactive
O=C(NCc1ccco1)c1csc2c1CCCCC2	none (no result: FAK inh, Rev-RRE block)
CCc1ccc(OCC(=O)Nc2ccc(-c3nc4ccccc4o3)c(O)c2)cc1	FAK inh 30, ERb SRC1 inh 70[fluorescence artefact?], ERa coact inh 80[fluorescence artefact?] | FAK inh confirm 21
O=C(O)c1ccc(C(=O)c2ccccc2)c(C(=O)O)c1	none (no result: FAK inh, ERb SRC1 inh, Rev-RRE block, ERa coact inh, ERa coact pot)
NCCc1nc(-c2nc(C(=O)O)cs2)cs1	none (no result: FAK inh, ERb SRC1 inh, Rev-RRE block, ERa coact inh, ERa coact pot)
COc1ccc2sc3ccccc3c(=O)c2c1	FAK inh 29 (no result: ERb SRC1 inh, Smad3 inh, ERa coact inh, ERa coact pot) | FAK inh confirm inactive
CCOC(=O)CNC(=O)c1sc2ncnc(N3CCc4ccccc4C3)c2c1C	FAK inh 42 | FAK inh confirm 33
CN(C(=S)Nc1ccccc1F)C1(c2ccccc2Cl)CCCCC1=O (stereo not given)	none
CCN1CCN(c2cc(C)c3cc(NC(=O)c4ccc(OC)c(OC)c4)ccc3n2)CC1	none
Nc1nc(N)c2nn(-c3ccc(C(=O)O)cc3)nc2n1	none (no result: FAK inh, ERb SRC1 inh, Rev-RRE block, ERa coact inh, ERa coact pot)
COc1ccc(-c2ccc3c(N)c(C(=O)c4ccc(OC)c(OC)c4)sc3n2)cc1	FAK inh 35, Rev-RRE block 85[fluorescence artefact?] (no result: ERb SRC1 inh, Smad3 inh, ERa coact inh, ERa coact pot) | FAK inh confirm 25
CCOc1cccc(C2C(C(=O)c3ccc(C)o3)=C(O)C(=O)N2Cc2ccncc2)c1 (stereo not given)	none
O=C(O)C(=Cc1ccc(-c2ccccc2)cc1)C(=O)O	none (no result: FAK inh, ERb SRC1 inh, Rev-RRE block, ERa coact inh, ERa coact pot)
O=C(c1ccc(F)cc1)N1CCN(c2ncccn2)CC1	none
CC1CCCCN1S(=O)(=O)c1ccc2c(c1)oc(=O)n2CC(=O)O (stereo not given)	none
COC(=O)Cc1ccc2c3ccccc3n(C)c2c1	FAK inh 41 | FAK inh confirm 32
CSc1nc(SCC(=O)NC(c2ccccc2)c2ccccc2)c2c3c(sc2n1)CN(C)CC3	FAK inh 24 | FAK inh confirm inactive
